Measurements collected from several papers.
Each line is one published result; the experiments were not run side by side.

COc1ccc(N2CCN(CC(=O)Nc3ccc(C4=NN(C(C)=O)C(c5ccc(Br)cc5)C4)cc3)CC2)cc1 (centres unmarked)
viability (MCF-10A; cell growth or viability, MTT; 50 µM, 96 h): 86%

Cc1cc(S(=O)(=O)NC2CC(N3CCN(CC4CCN(c5cccc6c5n(C)c(=O)n6C5CCC(=O)NC5=O)CC4)C4(CC4)C3)C2)ccc1Nc1ncc(C(F)(F)F)c(N2CCC[C@](C)(O)C2)n1 (some centres unmarked)
Papp A→B (MDCK; Caco-2; 1 µM, 2 h, pH 7.4): 0.7 ×10⁻⁶ cm/s

O=c1c2ccccc2[nH]c2cc(Oc3ccc(OC(F)(F)F)cc3)ccc12
half-life (metabolic stability; mouse, liver microsomes; 1 µM, pH 7.4): 26.9 min

CC(=O)N1N=C(c2ccc(NC(=O)CN3CCN(c4ccc(Cl)cc4)CC3)cc2)CC1c1ccco1 (centres unmarked)
viability (MCF-10A; cell growth or viability, MTT; 50 µM, 96 h): 84%

O=c1c2ccc(OCc3cccc(OC(F)(F)F)c3)cc2[nH]c2cc(Cl)cc(F)c12
half-life (metabolic stability; mouse, liver microsomes; 1 µM, pH 7.4): > 60 min

COc1ccc(N2CCN(CC(=O)Nc3ccc(C4=NN(C(C)=O)C(c5ccc(Cl)cc5Cl)C4)cc3)CC2)cc1 (centres unmarked)
viability (MCF-10A; cell growth or viability, MTT; 50 µM, 96 h): 89%

Cc1cc(S(=O)(=O)NC2CC(N3CCN(CC4CCN(c5cccc6c5n(C)c(=O)n6C5CCC(=O)NC5=O)CC4)CC3)C2)ccc1Nc1ncc(C(F)(F)F)c(N2CCC[C@](C)(O)C2)n1 (some centres unmarked)
Papp A→B (MDCK; Caco-2; 1 µM, 2 h, pH 7.4): 1.2 ×10⁻⁶ cm/s

CC(=O)N1N=C(c2ccc(NC(=O)CN3CCN(c4ccc(Cl)cc4)CC3)cc2)CC1c1ccc(Cl)cc1Cl (centres unmarked)
viability (MCF-10A; cell growth or viability, MTT; 50 µM, 96 h): 91%

O=c1c2ccc(OCc3ccc(C(F)(F)F)cc3)cc2[nH]c2cc(Cl)cc(F)c12
half-life (metabolic stability; mouse, liver microsomes; 1 µM, pH 7.4): > 60 min

COc1ccc(-c2nn(-c3ccccc3)cc2C=Nc2c(N)nc(S)nc2O)cc1
CC50 (MCF-10A; cell growth or viability; 48 h): > 40 µM

COc1ccc(N2CCN(CC(=O)Nc3ccc(C(=O)C=Cc4ccc(Br)cc4)cc3)CC2)cc1
viability (MCF-10A; cell growth or viability, MTT; 50 µM, 96 h): 90%

Cc1cc(S(=O)(=O)N[C@]2(C)C[C@H](N3CCN(CC4CCN(c5ccc6c(c5F)n(C)c(=O)n6C5CCC(=O)NC5=O)CC4)CC3)C2)ccc1Nc1ncc(C(F)(F)F)c(N2CCC[C@](C)(O)C2)n1 (some centres unmarked)
Papp A→B (MDCK; Caco-2; 1 µM, 2 h, pH 7.4): 3.2 ×10⁻⁶ cm/s

CC(C)(C)OC(=O)N1CCC(Oc2ccc3c(=O)c4c(F)cc(Cl)cc4[nH]c3c2)CC1
half-life (metabolic stability; mouse, liver microsomes; 1 µM, pH 7.4): > 60 min

CNS(=O)(=O)c1ccc(Nc2ncc(C(F)(F)F)c(N3CCC(C)(O)CC3)n2)c(C)c1
Papp A→B (MDCK; Caco-2; 1 µM, 2 h, pH 7.4): 9 ×10⁻⁶ cm/s

O=c1c2ccc(Oc3ccc(OC(F)(F)F)cc3)cc2[nH]c2cc(Cl)c(F)cc12
half-life (metabolic stability; mouse, liver microsomes; 1 µM, pH 7.4): > 60 min

CNS(=O)(=O)c1ccc(Nc2ncc(C(F)(F)F)c([C@H]3CC[C@@](C)(O)CC3)n2)c(C)c1
Papp A→B (MDCK; Caco-2; 1 µM, 2 h, pH 7.4): 7.6 ×10⁻⁶ cm/s

O=c1c2c([nH]c3ccc(Oc4ccc(OC(F)(F)F)cc4)cc13)CCCC2
half-life (metabolic stability; mouse, liver microsomes; 1 µM, pH 7.4): 35.5 min

COc1ccc(N2CCN(CC(=O)Nc3ccc(C4=NN(C(C)=O)C(c5ccccc5)C4)cc3)CC2)cc1 (centres unmarked)
viability (MCF-10A; cell growth or viability, MTT; 50 µM, 96 h): 87%

CCCCN(CCCC)CCCOc1ccc2c(=O)c3c([nH]c2c1)CCCC3
half-life (metabolic stability; mouse, liver microsomes; 1 µM, pH 7.4): 38.3 min

Nc1nc(S)nc(O)c1N=Cc1cn(-c2ccccc2)nc1-c1ccc(Cl)cc1
CC50 (MCF-10A; cell growth or viability; 48 h): > 40 µM

CC(=O)N1N=C(c2ccc(NC(=O)CN3CCN(c4ccc(Cl)cc4)CC3)cc2)CC1c1ccc(C)cc1 (centres unmarked)
viability (MCF-10A; cell growth or viability, MTT; 50 µM, 96 h): 89%

CNS(=O)(=O)c1ccc(Nc2ncc(C(F)(F)F)c(N3CCC[C@](C)(O)C3)n2)c(C)c1
Papp A→B (MDCK; Caco-2; 1 µM, 2 h, pH 7.4): 16 ×10⁻⁶ cm/s

C[C@H]1Oc2cc(cnc2N)-c2c(nn(C)c2C#N)CN(C)C(=O)c2ccc(F)cc21
concentration (male Sprague-Dawley rat, brain; oral, 10 mg/kg, 1 h, single dose): 495 ng/g

Cc1ccc(C=CC(=O)c2ccc(NC(=O)CN3CCN(c4ccc(Cl)cc4)CC3)cc2)cc1
viability (MCF-10A; cell growth or viability, MTT; 50 µM, 96 h): 89%

Cc1cc(S(=O)(=O)NC2CC(N3CCN(CC4CCN(c5ccc(NC6CCC(=O)NC6=O)cc5C)CC4)CC3)C2)ccc1Nc1ncc(C(F)(F)F)c(N2CCC[C@](C)(O)C2)n1 (some centres unmarked)
Papp A→B (MDCK; Caco-2; 1 µM, 2 h, pH 7.4): 3.5 ×10⁻⁶ cm/s

CCCN(CCC)CCOc1ccc2c(=O)c3c([nH]c2c1)CCCC3
half-life (metabolic stability; mouse, liver microsomes; 1 µM, pH 7.4): 26.9 min
